# Active and inactive are the calls of the source. The rule behind the calls is not given here.
# Key:
# [1] = system: Trypanosoma cruzi; assay: Antiparasitic activity against Trypanosoma cruzi T2 epimastigotes assessed as growth inhibition at 25 uM after 5 days; assay type: functional
# In short: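 Late-log epimastigotes were grown axenically at 28 °C in BHI-tryptose with 5% fetal calf serum and seeded at 2×10^6/mL in medium containing compound (DMSO stock; final DMSO ≤1%, 1% DMSO control). Growth was read as A590 at day 0 and day 5. Inhibition = {1 − [(Ap − A0p)/(Ac − A0c)]} × 100. Means of two experiments.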
# [2] = target: Triosephosphate isomerase, glycosomal (Trypanosoma cruzi) (UniProt P52270); assay: Inhibition of Trypanosoma cruzi triosephosphate isomerase at 400 uM after 2 hrs
# Sequence of Triosephosphate isomerase, glycosomal (Trypanosoma cruzi) (P52270 whole entry): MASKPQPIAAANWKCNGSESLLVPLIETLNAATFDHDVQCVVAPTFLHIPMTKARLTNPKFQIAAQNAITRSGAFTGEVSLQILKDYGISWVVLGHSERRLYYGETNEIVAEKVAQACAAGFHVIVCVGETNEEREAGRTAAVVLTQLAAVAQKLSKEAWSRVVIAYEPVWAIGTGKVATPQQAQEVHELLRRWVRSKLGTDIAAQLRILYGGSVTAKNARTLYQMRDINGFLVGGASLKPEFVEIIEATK
# In short: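 Recombinant E. coli-expressed enzyme, dialyzed into 100 mM triethanolamine/10 mM EDTA pH 7.4, was incubated with compound (DMSO stock) in 100 mM triethanolamine, 10 mM EDTA, pH 7.4, 10% DMSO at 36 °C for 2 h. An aliquot was then assayed for activity (glyceraldehyde 3-phosphate to dihydroxyacetone phosphate, α-glycerol phosphate dehydrogenase-coupled) with 5 ng enzyme. Irreversible inhibition was scored as loss of activity; means of two experiments.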
# [3] = Selectivity for Trypanosoma cruzi triosephosphate isomerase over human triosephosphate isomerase
Structure (SMILES),inhibition [2],Ratio [3],Activity [1]
[O-][n+]1onc(-c2ccccc2)c1CN1CCN(c2ncccn2)CC1,8%,> 4,Active
[O-][n+]1onc(-c2ccccc2)c1CCl,65%,> 4,Active
Cc1c(CNc2cccc3ccccc23)no[n+]1[O-],41%,> 4,Active
O=[N+]([O-])c1ccc2c(c1)c(OCc1ccccc1)nn2CCOCCN1CCSCC1,12%,> 4,Active
CCOC(=O)c1c(-c2ccccc2)[n+]([O-])c2ccc(CN3CCN(C/C=C/c4ccccc4)CC3)cc2[n+]1[O-],12%,> 4,Active
NS(=O)(=O)NCc1ccccc1,0%,> 4,Active
O=C(/C=C/c1ccc2c(c1)OCO2)c1ccccc1O,29%,> 4,Active
C=CCNC(=S)N/N=C/c1cccs1,2%,> 4,Active
O=C(N/N=C/c1ccc([N+](=O)[O-])s1)N1CCOCC1,5%,> 4,Active
COCCNC(=O)N/N=C/c1ccc2no[n+]([O-])c2c1,3%,> 4,Active
[O-][n+]1onc(-c2ccccc2)c1CN1CCN(c2ccccc2)CC1,27%,> 4,Active
N#Cc1c2ccccc2[n+]([O-])n1-c1ccc([N+](=O)[O-])cc1,29%,> 4,Active
O=C(/C=C/c1ccc([N+](=O)[O-])o1)N1CCN(C/C=C/c2ccccc2)CC1,0%,> 4,Active
CCNC(=S)N/N=C/C=C/c1ccc([N+](=O)[O-])o1,21%,> 4,Active
[O-][n+]1onc(-c2ccccc2)c1CNc1ccc(Br)cc1,48%,> 4,Active
Oc1ccc(N/C(S)=N/c2ccccc2)cc1,24%,> 4,Active
CCCCCCN/N=C/c1no[n+]([O-])c1C,55%,> 4,Active
[O-][n+]1onc2ccc(/C=C\c3ccc(Cl)cc3)cc21,5%,> 4,Active
O=C(/C=C/c1ccc([N+](=O)[O-])o1)NC12CC3CC(CC(C3)C1)C2,16%,> 4,Active
Cc1ccc2no[n+]([O-])c2c1,8%,> 4,Active
CCCN(CCC(C)C1CC=C(C)CC1)Cc1ccc2c(c1)=[N+]([O-])C(C)(C)[N+]=2[O-] (stereo unspecified),4%,> 4,Active
CCN(CC)CCCNS(=O)(=O)NCCCN(CC)CC,0%,> 4,Active
CCCCCCCNC(=O)N/N=C/c1ccc([N+](=O)[O-])o1,60%,> 4,Active
O=C(/C=C/c1ccccc1)c1ccccc1O,15%,> 4,Active
CCCCCCNS(=O)(=O)NCCCCCC,0%,> 4,Active
O=C1C(=Cc2ccc([N+](=O)[O-])cc2)C(=O)N(C2CCCCC2)S(=O)(=O)N1C1CCCCC1,51%,> 4,Active
Nc1ccc2c(c1)[n+]([O-])c1cc(Cl)ccc1[n+]2[O-],64%,> 4,Active

# The next lines start with results.
inhibition [2],Ratio [3],Structure (SMILES),Activity [1]
25%,> 4,CCCCNC(=O)/C=C/c1ccc([N+](=O)[O-])o1,Active
59%,> 4,Nc1ccc2c(c1)[n+]([O-])c1cc(Br)ccc1[n+]2[O-],Active
76%,> 4,O=S(=O)(NCc1ccccc1)NCc1ccccc1,Active
19%,> 4,N#Cc1c2ccccc2[n+]([O-])n1-c1ccc2ccccc2c1,Active
49%,> 4,O=C1C(=Cc2ccc([N+](=O)[O-])s2)C(=O)N(C2CCCCC2)S(=O)(=O)N1C1CCCCC1,Active
10%,> 4,CCOC(=O)CN(Cc1ccc(OC)cc1)c1ccc([N+](=O)[O-])cc1[N+](=O)[O-],Active
26%,> 4,Cc1c(/C=C/c2ccc(N(C)C)cc2)[n+]([O-])cn[n+]1[O-],Active
8%,> 4,COC(=O)/C=C/c1ccc2no[n+]([O-])c2c1,Active
47%,> 4,[O-][n+]1onc(-c2ccccc2)c1CN1CCSCC1,Active
15%,> 4,COCCNC(=O)N/N=C/c1ccc([N+](=O)[O-])s1,Active
12%,> 4,O=c1c2cc([N+](=O)[O-])ccc2n2n1CCOCC2,Active
0%,> 4,[O-][n+]1onc2ccc(/C=C\c3ccccc3)cc21,Active
31%,> 4,CC1(C)[N+]([O-])=c2ccc(CN3CCN(C/C=C/c4ccccc4)CC3)cc2=[N+]1[O-],Active
4%,> 4,O=c1c2cc([N+](=O)[O-])ccc2n2n1CCCCC2,Active
38%,> 4,O=C(NCCc1ccccc1)N/N=C/c1ccc2no[n+]([O-])c2c1,Active
30%,> 4,CC(=O)CN1C(=O)c2ccccc2C1=O,Active
26%,> 4,O=C(Oc1ccccc1)N1CCOCC1,Active
15%,> 4,O=C(O)c1ccc(-c2nsc(CO)n2)cc1,Active
28%,> 4,O=[N+]([O-])c1ccccc1/C=N/N1CCOCC1,Active
12%,> 4,C=CCNC(=S)N/N=C/c1ccco1,Active
0%,> 4,O=[N+]([O-])c1ccc2c(c1)c(OCc1ccccc1)nn2CCCCCN1CCCCC1,Active
3%,> 4,COC(=O)N/N=C/c1ccc2no[n+]([O-])c2c1,Active
8%,> 4,Cc1nnc[n+]([O-])c1/C=C/c1ccc(N(C)C)cc1,Active
0%,> 4,[O-][n+]1onc2ccc(CSCCO)cc21,Active
0%,> 4,[O-][n+]1onc2ccc(CN3CCN(C/C=C/c4ccccc4)CC3)cc21,Active

# From ChEMBL document CHEMBL1629474, “Massive screening yields novel and selective Trypanosoma cruzi triosephosphate isomerase dimer-interface-irreversible inhibitors with anti-trypanosomal activity” (Eur J Med Chem, 2010)
